Test results taken from ChEMBL document CHEMBL2163204, “Synthesis and nicotinic acetylcholine receptor in vitro and in vivo pharmacological properties of 2'-fluoro-3'-(substituted phenyl)deschloroepibatidine analogues of 2'-fluoro-3'-(4-nitrophenyl)deschloroepibatidine” (J Med Chem, 2012).

How the values were obtained:
Mus musculus [1] = assay: Antinociception activity in sc dosed mouse after 5 mins by tail-flick method
[2] = molecular target: T1, Neuronal acetylcholine receptor; alpha3/beta4 (Rattus norvegicus) (UniProt P04757+P12392); assay: Agonist activity at rat alpha3beta4 nAChR expressed in Xenopus laevis oocytes at 100 uM after 2 to 6 days by two electrode voltage clamp assay relative to acetylcholine; assay type: functional, cell-based; settings: Oocyte
Method in brief: (§1)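 Two-electrode voltage clamp on Xenopus oocytes injected with rat subunit cRNA (α3β4 at 1:1 molar ratio), incubated at 19 °C in modified Barth's saline (pH 7.6). Oocytes perfused with ND96 (pH 7.5) at 20–25 °C. 100 µM compound applied for 15 s (α3β4) or 5 s (α7), 3-min washes. Response compared with the mean of three preceding ACh applications and expressed as % of maximal ACh response.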

Mus musculus [3] = assay: Effect on hypothermia in sc dosed mouse assessed as variation in rectal temperature measured after 30 mins by thermister probe based method; assay type: functional; settings: 0.5 h
Method in brief: (§2)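 Rectal temperature measured by thermistor probe inserted 24 mm, before and 30 min after s.c. saline or compound. Change computed for each mouse. Room temperature 21–24 °C.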

Mus musculus [4] = assay: Effect on spontaneous locomotor activity in sc dosed mouse after 5 mins by photocell based method; assay type: functional
Method in brief: (§3)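 Mice put into photocell activity cages 5 min after s.c. saline or compound. Beam interruptions counted over the next 10 min.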

[5] = molecular target: Neuronal acetylcholine receptor subunit alpha-7 (Rattus norvegicus) (UniProt Q05941); assay: Agonist activity at rat alpha7 nAChR expressed in Xenopus laevis oocytes at 100 uM after 2 to 6 days by two electrode voltage clamp assay relative to acetylcholine; assay type: functional, cell-based; settings: Oocyte; method in brief: as §1
Mus musculus [6] = assay: Antinociception activity in sc dosed mouse assessed as reaction time taken for jumping or licking paws after 5 mins by hot plate method
[7] = molecular target: T2, Neuronal acetylcholine receptor; alpha4/beta2 (Rattus norvegicus) (UniProt P09483+P12390); assay: Agonist activity at rat alpha4beta2 nAChR expressed in Xenopus laevis oocytes at 100 uM after 2 to 6 days by two electrode voltage clamp assay relative to acetylcholine; assay type: functional, cell-based; settings: Oocyte
[8] = molecular target: Neuronal acetylcholine receptor subunit alpha-7 (Rattus norvegicus) (UniProt Q05941); assay: Antagonist activity at rat alpha7 nAChR expressed in Xenopus laevis oocytes assessed as inhibition of acetylcholine-induced response at 100 uM after 2 to 6 days by two electrode voltage clamp assay; assay type: functional, cell-based; settings: Oocyte
[9] = molecular target: Neuronal acetylcholine receptor; alpha3/beta4 (Rattus norvegicus, UniProt P04757+P12392); assay: Antagonist activity at rat alpha3beta4 nAChR expressed in Xenopus laevis oocytes assessed as inhibition of acetylcholine-induced response after 2 to 6 days by two electrode voltage clamp assay; assay type: functional, cell-based, Oocyte
Mus musculus [10] = assay: Effect on spontaneous locomotor activity in mouse at 10 mg/kg, sc after 5 mins by photocell based method; assay type: functional; settings: route subcutaneous; method in brief: as §3
[11] = molecular target: Neuronal acetylcholine receptor; alpha4/beta2 (Rattus norvegicus, UniProt P09483+P12390); assay: Antagonist activity at rat alpha4beta2 nAChR expressed in Xenopus laevis oocytes assessed as inhibition of acetylcholine-induced response after 2 to 6 days by two electrode voltage clamp assay; assay type: functional, cell-based, Oocyte
[12] = molecular target: T3, Neuronal acetylcholine receptor subunit alpha-7 (Rattus norvegicus, UniProt Q05941); assay: Antagonist activity at rat alpha7 nAChR expressed in Xenopus laevis oocytes assessed as inhibition of acetylcholine-induced response after 2 to 6 days by two electrode voltage clamp assay; assay type: functional, cell-based, Oocyte
[13] = molecular target: T1, Neuronal acetylcholine receptor; alpha3/beta4 (Rattus norvegicus); assay: Antagonist activity at rat alpha3beta4 nAChR expressed in Xenopus laevis oocytes assessed as inhibition of acetylcholine-induced response at 100 uM after 2 to 6 days by two electrode voltage clamp assay; assay type: functional, cell-based; settings: Oocyte
Method in brief: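 Xenopus oocytes expressing rat nAChRs (α4β2 and α3β4 subunits injected at 1:1), recorded by two-electrode voltage clamp in ND96 (pH 7.5) at 20–25 °C. […] Current compared with the mean of three preceding ACh-alone responses and given as % remaining.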

[14] = molecular target: T2, Neuronal acetylcholine receptor; alpha4/beta2 (Rattus norvegicus); assay: Antagonist activity at rat alpha4beta2 nAChR expressed in Xenopus laevis oocytes assessed as inhibition of acetylcholine-induced response at 100 uM after 2 to 6 days by two electrode voltage clamp assay; assay type: functional, cell-based; settings: Oocyte
Method in brief: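 Xenopus oocytes expressing rat nAChRs (α4β2 and α3β4 subunits injected at 1:1), recorded by two-electrode voltage clamp in ND96 (pH 7.5) at 20–25 °C. Current compared with the mean of three preceding ACh-alone responses and given as % remaining.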

[15] = Displacement of [3H]epibatidine from rat cerebral cortex alpha4beta2* nAChR incubated for 4 hrs by liquid scintillation assay; assay type: tissue-based
Method in brief: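 Washed rat cerebral cortex membranes (3 mg wet weight) in 50 mM Tris pH 7.4 with 120 mM NaCl, 5 mM KCl, 2 mM CaCl2, 1 mM MgCl2. 4 h at room temperature. Nonspecific binding with 300 µM (–)-nicotine. Filtration on PEI-soaked GF/B. Ki from IC50 by Cheng–Prusoff.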

Mus musculus [16] = assay: Effect on hypothermia in mouse assessed as variation in rectal temperature at 10 mg/kg, sc measured after 30 mins by thermister probe based method; assay type: functional; settings: route subcutaneous; method in brief: as §2
Mus musculus [17] = assay: Antinociception activity in mouse assessed as reaction time taken for jumping or licking paws at 10 mg/kg, sc after 5 mins by hot plate method; assay type: functional; settings: route subcutaneous
Method in brief: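 Mice placed on a 55 °C hot plate; latency is time to jump or paw-lick. Two baseline latencies taken at least 10 min apart. Tested 5 min after s.c. dosing. %MPE computed with a 40 s maximum. Eight mice per dose.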

Mus musculus [18] = assay: Antagonist activity in sc dosed mouse assessed as inhibition of nicotine-induced antinociception after 5 mins by hot plate method; assay type: functional
[19] = molecular target: T3, Neuronal acetylcholine receptor subunit alpha-7; assay: Displacement of [125I]iodoMLA from rat cerebral cortex alpha7 nAChR at 50 nM incubated for 2 hrs by microplate scintillation assay; assay type: tissue-based
Method in brief: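 Rat cerebral cortex membranes (3 mg wet weight) in Tris assay buffer pH 7.4. Run in triplicate, 2 h on ice. Nonspecific binding with 300 µM (–)-nicotine. Filtered onto BSA-presoaked GF/B and counted by microplate scintillation.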

Mus musculus [20] = assay: Antinociception activity in mouse at 10 mg/kg, sc after 5 mins by tail-flick method; assay type: functional; settings: route subcutaneous
Method in brief: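 Mouse tail-flick: baseline latency 2–4 s, 10 s cutoff, tested 5 min after s.c. injection. %MPE = (test−control)/(10−control)×100. Eight to twelve mice per dose.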

Mus musculus [21] = assay: Antagonist activity in sc dosed mouse assessed as inhibition of nicotine-induced antinociception after 5 mins by tail flick method; assay type: functional
Mus musculus [22] = assay: Antagonist activity in mouse assessed as inhibition of nicotine-induced antinociception at 10000 ug/kg, sc after 5 mins by hot plate method; assay type: functional
Mus musculus [23] = assay: Antagonist activity in mouse assessed as inhibition of nicotine-induced antinociception at 2000 ug/kg, sc after 5 mins by hot plate method; assay type: functional

Sequence of Neuronal acetylcholine receptor; alpha3/beta4 (P04757 whole entry): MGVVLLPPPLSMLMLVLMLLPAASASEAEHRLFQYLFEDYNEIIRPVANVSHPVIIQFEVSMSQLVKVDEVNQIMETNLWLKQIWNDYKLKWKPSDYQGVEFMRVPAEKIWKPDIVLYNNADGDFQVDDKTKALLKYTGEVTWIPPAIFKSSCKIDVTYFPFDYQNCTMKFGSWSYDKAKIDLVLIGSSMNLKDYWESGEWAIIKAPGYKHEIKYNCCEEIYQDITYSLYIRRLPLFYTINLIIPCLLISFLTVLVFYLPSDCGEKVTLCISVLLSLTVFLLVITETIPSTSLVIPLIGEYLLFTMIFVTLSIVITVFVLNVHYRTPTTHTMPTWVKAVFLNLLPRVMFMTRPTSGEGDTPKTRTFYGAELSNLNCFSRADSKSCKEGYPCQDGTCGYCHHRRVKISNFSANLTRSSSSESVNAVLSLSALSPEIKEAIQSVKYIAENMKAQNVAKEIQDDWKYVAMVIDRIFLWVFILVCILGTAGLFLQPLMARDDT
Sequence of Neuronal acetylcholine receptor; alpha3/beta4 (P12392 whole entry): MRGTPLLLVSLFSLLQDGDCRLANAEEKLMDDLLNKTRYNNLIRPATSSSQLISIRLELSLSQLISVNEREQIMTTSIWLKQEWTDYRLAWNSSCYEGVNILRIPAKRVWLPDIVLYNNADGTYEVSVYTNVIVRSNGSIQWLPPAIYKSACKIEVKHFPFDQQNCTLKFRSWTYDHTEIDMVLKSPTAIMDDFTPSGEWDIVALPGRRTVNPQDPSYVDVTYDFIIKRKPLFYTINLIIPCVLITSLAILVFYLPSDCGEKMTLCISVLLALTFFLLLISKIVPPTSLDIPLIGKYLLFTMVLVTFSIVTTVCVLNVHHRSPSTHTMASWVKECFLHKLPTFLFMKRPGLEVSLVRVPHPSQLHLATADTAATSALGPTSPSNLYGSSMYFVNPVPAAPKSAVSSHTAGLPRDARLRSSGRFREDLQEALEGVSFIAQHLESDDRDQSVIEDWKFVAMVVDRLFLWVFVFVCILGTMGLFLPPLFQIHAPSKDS
Sequence of Neuronal acetylcholine receptor; alpha4/beta2 (P09483 whole entry): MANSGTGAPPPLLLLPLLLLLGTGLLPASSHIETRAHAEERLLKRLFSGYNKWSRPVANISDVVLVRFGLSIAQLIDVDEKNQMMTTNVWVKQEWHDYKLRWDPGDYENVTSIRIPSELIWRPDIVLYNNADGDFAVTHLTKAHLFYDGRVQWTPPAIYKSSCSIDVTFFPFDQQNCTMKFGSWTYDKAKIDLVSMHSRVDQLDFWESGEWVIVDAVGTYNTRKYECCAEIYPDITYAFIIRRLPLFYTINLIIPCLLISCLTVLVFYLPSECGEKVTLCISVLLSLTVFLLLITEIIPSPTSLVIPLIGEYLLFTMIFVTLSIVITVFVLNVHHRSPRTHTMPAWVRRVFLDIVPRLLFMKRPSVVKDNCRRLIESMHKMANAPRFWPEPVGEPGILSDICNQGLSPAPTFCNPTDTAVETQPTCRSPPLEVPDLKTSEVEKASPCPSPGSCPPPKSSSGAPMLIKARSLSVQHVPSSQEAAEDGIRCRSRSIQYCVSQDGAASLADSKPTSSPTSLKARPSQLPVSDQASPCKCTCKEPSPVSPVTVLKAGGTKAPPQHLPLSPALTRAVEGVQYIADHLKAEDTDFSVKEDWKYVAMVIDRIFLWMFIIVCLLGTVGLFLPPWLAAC
Sequence of Neuronal acetylcholine receptor; alpha4/beta2 (P12390 whole entry): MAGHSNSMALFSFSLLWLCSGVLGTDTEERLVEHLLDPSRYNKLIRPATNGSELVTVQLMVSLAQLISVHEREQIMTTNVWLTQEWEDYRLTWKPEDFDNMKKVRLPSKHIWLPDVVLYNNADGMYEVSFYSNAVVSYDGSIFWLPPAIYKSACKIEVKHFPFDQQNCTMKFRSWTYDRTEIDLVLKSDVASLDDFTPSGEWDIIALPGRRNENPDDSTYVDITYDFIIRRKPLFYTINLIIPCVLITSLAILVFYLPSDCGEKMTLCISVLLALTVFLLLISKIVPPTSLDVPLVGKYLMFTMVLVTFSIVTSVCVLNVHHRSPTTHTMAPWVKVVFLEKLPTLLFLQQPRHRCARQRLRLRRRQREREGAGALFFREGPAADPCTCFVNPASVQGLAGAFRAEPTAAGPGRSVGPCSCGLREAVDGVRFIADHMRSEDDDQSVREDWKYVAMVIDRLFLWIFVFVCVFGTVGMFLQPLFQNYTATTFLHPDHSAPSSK
T3 sequence (Q05941 whole entry): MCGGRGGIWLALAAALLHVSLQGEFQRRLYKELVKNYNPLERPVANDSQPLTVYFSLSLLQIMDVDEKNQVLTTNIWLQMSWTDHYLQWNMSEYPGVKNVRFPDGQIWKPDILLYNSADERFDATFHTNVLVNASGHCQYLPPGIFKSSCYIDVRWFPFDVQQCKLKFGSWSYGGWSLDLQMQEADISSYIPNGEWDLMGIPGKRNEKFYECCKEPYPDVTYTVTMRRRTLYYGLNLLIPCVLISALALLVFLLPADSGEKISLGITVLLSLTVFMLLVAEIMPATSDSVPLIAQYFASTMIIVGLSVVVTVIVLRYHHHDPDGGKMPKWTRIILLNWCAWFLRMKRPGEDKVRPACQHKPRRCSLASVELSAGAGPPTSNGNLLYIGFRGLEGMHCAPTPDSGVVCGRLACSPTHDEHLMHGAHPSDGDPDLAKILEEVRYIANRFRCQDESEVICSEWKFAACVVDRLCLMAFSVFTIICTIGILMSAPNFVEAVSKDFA
Sequence of Neuronal acetylcholine receptor subunit alpha-7 (Rattus norvegicus) (Q05941 whole entry): as above

| SMILES | %max [2] [%] | ED50 (Mus musculus [3]) [mg/kg] | ED50 (Mus musculus [4]) [mg/kg] | %max [5] [%] | %max [7] [%] | inhibition [8] [%] | IC50 [9] [nM] | Activity (Mus musculus [10]) [%] | IC50 [11] [nM] | IC50 [12] [nM] | inhibition [13] [%] | inhibition [14] [%] | Ki [15] [nM] | Activity (Mus musculus [16]) [%] | Activity (Mus musculus [17]) [%] | AD50 (Mus musculus [18]) [mg/kg] | Ki [19] [nM] | Activity (Mus musculus [20]) [%] | AD50 (Mus musculus [21]) [mg/kg] | other results |
| --- | --- | --- | --- | --- | --- | --- | --- | --- | --- | --- | --- | --- | --- | --- | --- | --- | --- | --- | --- | --- |
| Clc1ccc([C@H]2CC3CCC2N3)cn1 (mixture of isomers) | 97 | 0.004 | 0.001 | 150 | 131 | – | – | – | – | – | – | – | – | – | – | – | – | – | – | ED50 (Mus musculus [1]): 0.006 mg/kg; ED50 (Mus musculus [6]): 0.004 mg/kg |
| Fc1ncc(C2CC3CCC2N3)cc1-c1ccc(C(F)(F)F)cc1 (racemic) | 0 | – | – | 4 | 0 | 3 | 5000 | 5 | 6000 | 4000 | 4 | 8 | 0.44 | 0 | 6 | 6 | > 2000 | – | – | – |
| CS(=O)(=O)c1ccc(-c2cc(C3CC4CCC3N4)cnc2F)cc1 (racemic) | 0 | – | – | 3 | 0 | 33 | 11000 | 12 | 2800 | – | 25 | – | 0.17 | 1 | 1 | 2.6 | – | 6 | 0.018 | – |
| NS(=O)(=O)c1ccc(-c2cc(C3CC4CCC3N4)cnc2F)cc1 (racemic) | 0 | – | – | 1.8 | 0 | 18 | – | 5 | – | – | 5 | 4 | 0.94 | 0 | 19 | 1 | > 2000 | – | 0.0009 | – |
| O=S(=O)(c1ccc(-c2cc(C3CC4CCC3N4)cnc2F)cc1)C(F)(F)F (racemic) | 1.9 | – | 4.2 | 1.8 | 0 | 42 | – | – | – | – | 15 | 7 | 0.03 | 0 | – | – | > 2000 | 3 | 1.6 | inhibition in vivo at 10 mg/kg (Mus musculus [22]): 50% |
| NC(=O)c1ccc(-c2cc(C3CC4CCC3N4)cnc2F)cc1 (racemic) | 8 | 4.2 | – | 17 | 3.5 | 54 | 35000 | – | 1500 | 35000 | 36 | 6 | 0.12 | – | 60 | – | 1870 | 16 | 0.009 | inhibition in vivo at 2 mg/kg (Mus musculus [23]): 1% |
| O=[N+]([O-])c1ccc(-c2cc(C3CC4CCC3N4)cnc2F)cc1 (racemic) | 4 | 0.21 | 0.22 | 6 | 0 | 55 | 7900 | – | 3200 | 32000 | 9 | 6 | 0.009 | – | – | 0.12 | > 2000 | 5 | 0.003 | – |
| N#Cc1ccc(-c2cc(C3CC4CCC3N4)cnc2F)cc1 (racemic) | 6 | – | – | 3 | 0 | 49 | 7000 | 0 | 11000 | 98000 | 17 | 8 | 0.19 | 0 | 18 | – | > 2000 | 4 | – | inhibition in vivo at 10 mg/kg (Mus musculus [22]): 24% |
| c1cnc2cc3c(cc2n1)[C@@H]1CNC[C@H]3C1 [VARENICLINE] | 66 | 2.8 | 2.1 | 74 | 13 | – | – | – | – | – | – | 38 | – | – | 10 | 0.47 | – | 11 | 0.0002 | – |
